Test results reported in ChEMBL document CHEMBL3244390, “New antiarrhythmic agents. 1. Primary alpha-amino anilides” (J Med Chem, 1979).

Tests used:
Mus musculus [1] = test: Antiarrhythmic activity in Swiss albino mouse assessed as protection against chloroform-induced fibrillation at 100 mg/kg, sc relative to control; format: functional, Heart; conditions: route subcutaneous
Method in brief: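 Mice (18–25 g) were dosed and exposed to CHCl3 vapor 20 min later until respiration ceased. Presence or absence of ventricular fibrillation was judged through the opened thorax, and protection was scored as the fraction of animals free of fibrillation. A preliminary 100 mg/kg dose was used to estimate doses for the full screen.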

Mus musculus [2] = test: Toxicity in Swiss albino mouse assessed as induction of ataxia at 100 mg/kg, sc relative to control; format: organism-based; design: dose 100 mg/kg, route subcutaneous; conditions: in vivo
Method in brief: (§1)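 Single preliminary dose of 100 mg/kg. Mice (18–25 g) were watched for overt CNS toxicity signs, including convulsions, ataxia and loss of righting reflex, during the 20 min between treatment and exposure to CHCl3 vapor.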

Mus musculus [3] = test: Toxicity in Swiss albino mouse assessed as induction of convulsions at 100 mg/kg, sc relative to control; format: organism-based; design: dose 100 mg/kg, route subcutaneous; conditions: in vivo; method in brief: as §1
Mus musculus [4] = test: Toxicity in Swiss albino mouse assessed as induction of loss of righting reflex at 100 mg/kg, sc relative to control; format: organism-based; design: dose 100 mg/kg, route subcutaneous; conditions: in vivo; method in brief: as §1
Mus musculus [5] = test: Antiarrhythmic activity in sc dosed Swiss albino mouse assessed as protection against chloroform-induced fibrillation relative to control; format: functional; conditions: Heart
Method in brief: (§2)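 Mice (18–25 g) were dosed and observed for signs of toxicity. Twenty minutes after dosing they were exposed to CHCl3 vapor until respiration ceased, and ventricular fibrillation was scored by inspecting the opened thorax.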

Mus musculus [6] = test: Antiarrhythmic activity in sc dosed Swiss albino mouse assessed as protection against chloroform-induced fibrillation relative to lidocaine; format: functional, Heart; method in brief: as §2
Canis familiaris [7] = test: Antiarrhythmic activity in coronary ligated dog assessed as reduction of ventricular ectopic beats to <5% of total ventricular beats at 0.5 mg/kg, iv measured for 5 mins relative to control; format: functional, Canis lupus familiaris, Heart; design: scale not given: the % may be the effect or the level left
Canis familiaris [8] = test: Antiarrhythmic activity in coronary ligated dog assessed as reduction of mean arterial blood pressure at 0.5 mg/kg, iv measured for 5 mins relative to control; format: functional, Canis lupus familiaris, Artery
Canis familiaris [9] = test: Antiarrhythmic activity in coronary ligated dog assessed as reduction of ventricular rates at 0.5 mg/kg, iv measured for 5 mins relative to control; format: functional, Canis lupus familiaris, Heart
Canis familiaris [10] = test: Antiarrhythmic activity in iv dosed coronary ligated dog assessed as concentration required to reduce ventricular ectopic beats to <5% of total ventricular beats measured for 5 mins; format: functional, Canis lupus familiaris, Heart
Method in brief: (§3)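 Clearing was defined as less than 5% ectopic beats for 5 min, and the infusion was shut off at clearing or when toxicity appeared. Doses are in mmol/kg, reported as means with standard deviations over the experiments.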

Canis familiaris [11] = test: Toxicity in iv dosed coronary ligated dog assessed as concentration required to cause convulsions; format: organism-based, Canis lupus familiaris; conditions: in vivo; method in brief: as §3
Canis familiaris [12] = test: Toxicity in iv dosed coronary ligated dog assessed as concentration required to cause mortality measured 87 mins after end of infusion; format: organism-based, Canis lupus familiaris; conditions: in vivo, 1.45 h
Method in brief: (§4)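 Dogs with ventricular arrhythmias from coronary artery ligation (Harris method) received drug by infusion, with the ectopic beat incidence monitored. Clearing was defined as less than 5% ectopic beats for 5 min. Infusion was stopped at clearing or when toxicity was observed. The dose was recorded at the time of the endpoint. Mortality was noted, including death after the end of infusion.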

[13] = Half life in dog; format: ADME, organism-based, Canis lupus familiaris; conditions: in vivo
Canis familiaris [14] = test: Toxicity in iv dosed coronary ligated dog assessed as concentration required to cause mortality; format: organism-based, Canis lupus familiaris; conditions: in vivo; method in brief: as §4
[15] = Oral bioavailability in dog; format: ADME, organism-based, Canis lupus familiaris; conditions: in vivo
[16] = Half life in human; format: ADME, organism-based; conditions: in vivo

SMILES	Activity (Mus musculus [1]) [%]	Activity (Mus musculus [2]) [%]	Activity (Mus musculus [3]) [%]	Activity (Mus musculus [4]) [%]	ED50 (Mus musculus [5]) [µmol/kg]	Ratio ED50 (Mus musculus [6])	Activity (Canis familiaris [7]) [%]	Activity (Canis familiaris [8]) [Torr]	Activity (Canis familiaris [9]) [bpm]	Activity (Canis familiaris [10]) [mmol/kg]	Activity (Canis familiaris [11]) [mmol/kg]	Activity (Canis familiaris [12]) [mmol/kg]	half-life [13] [h]	Activity (Canis familiaris [14]) [mmol/kg]	bioavailability [15] [%]	half-life [16] [h]
Cc1cc(C)c(NC(=O)CN)c(C)c1.Cl	10	100	80	0	790	0.3										
Cc1cccc(C)c1NC(=O)CN.Cl	10	0	0	0	900	0.3	0	85	123	0.48	0.48	0.56	3.7			
Cc1cccc(C)c1NC(=O)C(N)c1ccccc1.Cl (stereo unspecified)	80	100	100	100	220	1.2										
CCc1cccc(CC)c1NC(=O)C(N)CC.Cl (stereo unspecified)	100	100	100	0	230	1.2										
CCc1cccc(CC)c1NC(=O)C(C)N.Cl (stereo unspecified)	20	100	10	0	530	0.5	2	140	124	0.26	0.23			0.45		
Cc1cccc(C)c1NC(=O)[C@@H](C)N.Cl	10	70	0	0	930	0.3	0	105	123	0.31	0.21					
CCC(N)C(=O)Nc1c(C)cccc1C.Cl (stereo unspecified)													1.5			
CCc1cccc(CC)c1NC(=O)CN.Cl	10	100	0	0	1200	0.2										
CCc1cccc(C)c1NC(=O)CN.Cl	20	100	0	0	1300	0.2										
Cc1cccc(C)c1NC(=O)[C@H](C)N.Cl	0	0	0	0	3100	0.1	0	85	99	0.11						
CCN(CC)CC(=O)Nc1c(C)cccc1C.Cl	100	100	100	100	260		4	101	133	0.21	0.27					
Cc1cccc(C)c1NC(=O)C(C)N.Cl (racemic) [TOCAINIDE HYDROCHLORIDE]	20	10	0	0	1300	0.2	2	108	148	0.32	0.3		4.7		80	11
